# Bioassay records: PubChem BioAssay, several laboratories
# Only some compounds are listed: those with a hit (about 3.1% of all), similar ones and a draw of the others.
# MEKK2mut PB1 HTS – MEK5 binding signal on mutant MEKK2 PB1, primary screen, biochemical, multiplex bead flow cytometry, Alexa488-MEK5 | Alexa488-MEK5 binding to MEKK2 mutant | percent response, % at 10 µM | hit rate 0.35% among 290,000; in the data active = percent response above about 24%, passing the limit was not always enough
# PREPL inhibitor – PREPL enzyme inhibitors, primary screen, biochemical, fluorescence polarization; recombinant PREPL, fluorescence polarization activity-based probe; inhibition, % at 5.96 µM; hit rate 0.68% among 320,000; AID 2751, 2010; in the data active = inhibition above about 43%;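 also: 0% = enzyme with DMSO and 100% = wells lacking enzyme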
# MEKK3 PB1 HTS – modulators of MEKK3-MEK5 PB1 binding, primary screen, biochemical, wildtype MEKK3, multiplex bead flow cytometry, Alexa488-MEK5; bead-based flow cytometry, Alexa488-MEK5 binding to MEKK3; actives lie on both sides; 0 = blocked by unlabeled MEK5, 100 = vehicle; hit rate 1.4% among 290,000; Mitogen-activated protein kinase kinase kinase 3 (Homo sapiens), Q99759; binding response (% of control), % at 10 µM;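 active = binding response more than 3 SD above or below the average of its plate-row segment, actives on both sides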;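 also: Alexa488 bead fluorescence after subtracting the streptavidin-only scavenger bead signal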
# UBC13 inh – UBC13 polyubiquitin chain formation inhibitors, primary screen, biochemical, TR-FRET, uHTS; hit rate 0.47% among 330,000; AID 485273, 2010; inhibition, % at 20 µM; Ubiquitin-conjugating enzyme E2 N (Homo sapiens), P61088; in the data active = inhibition above about 45%, passing the limit was not always enough
# Apaf-1 inh – inhibitors of human Apaf-1 apoptosome, primary screen, biochemical, DEVD-Rh110 fluorescence, uHTS; reconstituted apoptosome caspase-3 activity; Apoptotic protease-activating factor 1 (Homo sapiens), O14727; hit rate 0.71% among 330,000; AID 489030, 2010; inhibition, % at 20 µM; active = inhibition of at least 40% at 20 µM;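 also: plate controls were DMSO wells for no effect and DEVD-CHO caspase inhibitor wells for full effect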
# Target sequence (O14727 whole entry, looked up): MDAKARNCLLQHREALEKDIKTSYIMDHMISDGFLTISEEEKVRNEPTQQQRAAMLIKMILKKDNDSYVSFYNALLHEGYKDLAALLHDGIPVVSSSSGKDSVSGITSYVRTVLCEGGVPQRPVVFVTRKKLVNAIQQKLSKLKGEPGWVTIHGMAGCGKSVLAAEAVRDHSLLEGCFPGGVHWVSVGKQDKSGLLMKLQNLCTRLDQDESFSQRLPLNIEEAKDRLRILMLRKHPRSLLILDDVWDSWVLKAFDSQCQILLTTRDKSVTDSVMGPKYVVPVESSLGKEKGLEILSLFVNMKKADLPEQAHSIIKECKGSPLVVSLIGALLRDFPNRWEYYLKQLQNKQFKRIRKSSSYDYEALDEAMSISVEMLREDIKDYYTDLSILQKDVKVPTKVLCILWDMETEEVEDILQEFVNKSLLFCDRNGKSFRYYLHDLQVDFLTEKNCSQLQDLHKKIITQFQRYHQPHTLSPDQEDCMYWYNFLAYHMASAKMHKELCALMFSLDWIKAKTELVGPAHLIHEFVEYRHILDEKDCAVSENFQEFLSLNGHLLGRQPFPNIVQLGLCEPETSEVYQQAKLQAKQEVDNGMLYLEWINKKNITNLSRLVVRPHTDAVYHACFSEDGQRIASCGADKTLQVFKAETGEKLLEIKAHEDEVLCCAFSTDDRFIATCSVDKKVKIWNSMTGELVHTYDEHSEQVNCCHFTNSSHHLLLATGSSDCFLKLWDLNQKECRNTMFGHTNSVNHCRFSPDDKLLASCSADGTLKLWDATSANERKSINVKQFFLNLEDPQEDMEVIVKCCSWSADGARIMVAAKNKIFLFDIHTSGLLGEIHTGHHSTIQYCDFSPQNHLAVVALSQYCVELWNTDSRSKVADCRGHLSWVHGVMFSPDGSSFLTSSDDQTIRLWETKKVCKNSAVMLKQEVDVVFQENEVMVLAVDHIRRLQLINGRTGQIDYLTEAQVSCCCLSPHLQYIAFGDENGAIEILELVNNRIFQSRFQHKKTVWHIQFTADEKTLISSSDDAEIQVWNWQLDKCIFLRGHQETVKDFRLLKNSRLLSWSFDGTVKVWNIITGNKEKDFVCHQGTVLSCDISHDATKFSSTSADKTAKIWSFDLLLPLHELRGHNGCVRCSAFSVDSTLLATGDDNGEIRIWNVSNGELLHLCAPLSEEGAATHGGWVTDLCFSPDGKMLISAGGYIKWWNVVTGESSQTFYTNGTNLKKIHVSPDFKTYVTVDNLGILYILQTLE
#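 Material: reconstituted apoptosome with Apaf-1, cytochrome c, caspase-9, procaspase-3, dATP. Technique: Rh110 fluorescence intensity. Buffer or medium: pH 7.5 Hepes buffer with CHAPS, BSA, DTT. Times: 30 min plus 50 min, RT.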
# MEKK2wt PB1 HTS – modulators of MEK5 binding to wildtype MEKK2, primary screen, biochemical, multiplex bead flow cytometry, Alexa488-MEK5 | Mitogen-activated protein kinase kinase kinase 2 (Homo sapiens), Q9Y2U5 | binding response (% of control), % at 10 µM | hit rate 1.1% among 290,000 | AID 1531, 2009 | Alexa488-MEK5 binding to MEKK2 WT; actives lie on both sides; in the data active = binding response below about 67% or above about 130%
# MEKK2wt confirm – modulators of MEK5 binding to wildtype MEKK2, confirmation, biochemical, single concentration, multiplex bead flow cytometry; Alexa488-MEK5 binding to MEKK2 WT; actives lie on both sides; hit rate 2.4% among 5,900; binding response (% of control), % at 10 µM; shares compounds with MEKK3 PB1 HTS; in the data active = binding response below about 16% or above about 210%; inactive = in between
# MEKK2mut confirm – mutant MEKK2 PB1-MEK5 binding signal retest – biochemical, single concentration, multiplex bead flow cytometry, confirmation. AID 1893, 2009. shares compounds with MEKK3 PB1 HTS. percent response, % at 10 µM. hit rate 2% among 5,900. Alexa488-MEK5 binding to MEKK2 mutant; in the data active = percent response mostly above about 71%, no sharp cut-off; inactive = mostly below about 38%;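 also: higher means compound restores mutant binding toward wildtype level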
# MEKK3-MEK5 inh – MEKK3 wild-type PB1 binding to MEK5, inhibitors, confirmation, biochemical, bead multiplex flow cytometry, single concentration, wildtype. binding response (% of control), % at 10 µM. shares compounds with MEKK3 PB1 HTS. hit rate 1.8% among 5,900. Alexa488-MEK5 binding to MEKK3; stronger effect = lower value. AID 1894, 2009;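 active = binding response below 72% of control, or above a set upper limit, though filed actives all read lower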;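 also: 100% = DMSO only wells and 0% = binding blocked by excess unlabeled MEK5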
# The depositor's hits bear a star; i = inactive; / = no result shown; [ ] = remark or other dose.
SMILES,MEKK2mut PB1 HTS,PREPL inhibitor,MEKK3 PB1 HTS,UBC13 inh,Apaf-1 inh,MEKK2wt PB1 HTS,MEKK2wt confirm,MEKK2mut confirm,MEKK3-MEK5 inh
Cc1ccccc1OCC(=O)NNC(=O)Cn1[nH]c(=O)c2ccccc2c1=O,/,-3,/,-14,8,/,/,/,/
COc1ccc(-c2cnnc(N/N=C/c3ccc(C)o3)n2)cc1,0,9,101,-18,1,100,/,/,/
OC(c1cc(-c2ccc(C(F)(F)F)cc2)nc(C(F)(F)F)c1)C1CCCCN1 (centres undefined),57*,-119,111,43,27,165*,153,32,103
O=C(/C=C/c1ccc(Br)cc1)c1ccc(NC2=NCCCS2)cc1,0,-1,102,19,12,126,/,/,/
COc1cc(C)ccc1OCCOCCOc1ccc([N+](=O)[O-])cc1,1,-10,134*,1,3,105,104,-3,99
Cn1c(=O)[nH]c(=O)c2[nH]c(CN3CCN(Cc4ccccc4)CC3)nc21,7,-6,102,-11,5,103,/,/,/
COc1cc2c3nnc(-c4ccc(F)cc4)c-3cn(Cc3cccc(C)c3)c2cc1OC,48*,-42,104,79*,53*,167*,197,61,108
CC12CCC(C(=O)NNc3ccc([N+](=O)[O-])cc3)(OC1=O)C2(C)C (centres undefined),29,-2,132*,0,-6,129,103,4,104
CN(C)CCOc1ccc(/C(=C(/CCCl)c2ccccc2)c2ccccc2)cc1,22,-3,110,-10,10,176*,100,-8,100
O=C1C=C(NCc2ccc(Cl)cc2)CC(c2ccco2)C1 (centres undefined),8,11,127*,0,5,116,95,-3,96
Cc1nc2ccccc2c(=O)n1NC(=O)COc1ccccc1,-10,0,83,-5,-11,102,/,/,/
CCOc1ccc(NC(=O)c2ccc(OC)cc2)cc1,6,-4,126*,6,2,112,99,-1,97
COc1ccc(-c2noc(CN3CCOCC3)n2)cc1OC,-65,1,1.0*[inhibitor],-6,5,0.0*[inhibitor],97,-6,98
c1coc(-c2nnc3sc(Cc4cccs4)nn23)c1,1,20,95,-4,-4,95,/,/,/
COc1cc(OC)cc(C(=O)NCc2ccc3[nH]c(C)cc3c2)c1,0,-1,104,6,-9,103,/,/,/
CCOC(=O)/C(C#N)=C/c1cc2ccc(C)cc2nc1Cl,-2,0,57*[inhibitor],-3,3,91,100,-6,99
O=C(OCc1cc(Cl)ccc1OC(F)F)c1cncc(Br)c1,-3,-4,102,11,8,96,/,/,/
COc1ccccc1CC(=O)c1ccc(OCc2ccccc2)cc1,/,-3,/,0,19,/,/,/,/
Cc1sc(N)nc1-c1ccc2c(c1)OCCO2,12,-3,103,-6,-9,105,/,/,/
CCOC(=O)c1c(-c2ccc(OC)cc2)csc1/N=C/N(C)C,0,9,136*,-4,11,105,99,-5,97
